Screening results (PubChem)
The entries come from a sample that favours hits as a whole.
ABCB6 inh 2: blocks the human ABCB6 transporter. AID 602162. fluorescence ratio to DMSO, % at 10 µM. 0.19% of 360,000 active. Q9NP58. K562-ABCB6 porphyrin accumulation, flow cytometry, 1 h; hits give low values;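 active means fluorescence ratio to DMSO below 75%, the collection mean minus 3 SD; inconclusive means too few cells collected in the well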;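 further: signal is porphyrin accumulated inside mitochondria; lower ratio means ABCB6 inhibition with less porphyrin fluorescence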
Target sequence (Q9NP58 whole entry, looked up): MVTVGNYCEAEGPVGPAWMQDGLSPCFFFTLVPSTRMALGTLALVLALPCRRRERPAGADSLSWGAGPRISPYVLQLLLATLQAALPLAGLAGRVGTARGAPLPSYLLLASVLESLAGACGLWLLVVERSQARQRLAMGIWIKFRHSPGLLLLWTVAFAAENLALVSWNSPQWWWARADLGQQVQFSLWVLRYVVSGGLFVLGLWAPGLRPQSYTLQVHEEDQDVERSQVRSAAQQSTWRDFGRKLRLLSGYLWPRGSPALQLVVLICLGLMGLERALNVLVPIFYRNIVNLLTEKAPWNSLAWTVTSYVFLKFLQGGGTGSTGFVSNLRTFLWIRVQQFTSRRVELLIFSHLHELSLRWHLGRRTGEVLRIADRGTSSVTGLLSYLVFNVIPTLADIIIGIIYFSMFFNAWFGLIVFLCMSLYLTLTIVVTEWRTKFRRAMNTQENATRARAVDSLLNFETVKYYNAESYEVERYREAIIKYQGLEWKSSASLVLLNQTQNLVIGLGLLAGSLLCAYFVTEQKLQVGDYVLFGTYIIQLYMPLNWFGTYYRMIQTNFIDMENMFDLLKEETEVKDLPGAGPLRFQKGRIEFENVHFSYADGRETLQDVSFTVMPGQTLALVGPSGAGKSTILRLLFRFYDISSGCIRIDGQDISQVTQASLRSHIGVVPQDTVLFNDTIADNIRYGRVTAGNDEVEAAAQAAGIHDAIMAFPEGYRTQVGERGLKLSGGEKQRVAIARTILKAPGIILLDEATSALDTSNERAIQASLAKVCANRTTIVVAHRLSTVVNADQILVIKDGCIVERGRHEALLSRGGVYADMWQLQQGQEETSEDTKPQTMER
Myeloid diff 2: promotes myeloid progenitor differentiation; ER-HoxA9 myeloid progenitors, lysozyme-GFP differentiation, flow cytometry; calls only at 10 µM; 1% of 360,000 active; AID 624256;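 active means normalized GFP-positive differentiation at or above the plate's own cutoff, the solvent-only control mean plus 3 SD; inconclusive means no clear call, values can overlap the other calls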;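 further: cells exposed to compound for four days before flow analysis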
Xi reactivation: activators of X-chromosome reactivation in mouse fibroblasts; 0.055% of 360,000 active; XiGFP mouse fibroblasts, % GFP-positive cells imaging, 3 d; cells co-treated with 5-aza-dC sensitizer; scaled so ellipticine positive control = 100%; activation, % at 7.58 µM;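 active means mean normalized replicate activation at least 10% and every replicate at or above 10%; inconclusive means only one of the two criteria met; inactive means mean below 10% and not all replicates reach 10%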
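Assay system: SV40-immortalized XiGFP fibroblast cells, line 68-5-11; buffer or medium: DMEM plus 5-aza-dC sensitizer; compound: one concentration, pinned; timing: compounds 3 days, fix/stain 15 min at room temperature; benchmarks: positive control ellipticine, 6 µM final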
ABCB6 blocker 1: inhibitors of human ABC transporter ABCB6 | shares compounds with ABCB6 inh 2 | K562-ABCB6 porphyrin accumulation, flow cytometry, 1 h; hits give low values | ratio response (% of DMSO), % at 10 µM | 700 tested, under 10 active;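 active means repeat-averaged ratio response below 75% of DMSO, the collection mean minus 3 SD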;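 further: median porphyrin fluorescence at 575 nm with 488 nm excitation from mitochondria; lower ratio means less porphyrin signal so ABCB6 inhibition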
Large screens that a line does not name were inactive (follow-up assays come after a bar, where shown).

O=C(Nc1ccccc1Br)C1CCCN1S(=O)(=O)c1cccc2nsnc12 (stereo not given)	none
Cc1ccc2nc(-c3ccc(NS(C)(=O)=O)cc3)cc(-c3ccccc3)c2c1	none (no result: Xi reactivation)
CN(C)CC(=O)Nc1ccc2c(c1)[C@H]1C[C@H](CC(=O)NCCN3CCCCC3)O[C@@H](CO)[C@H]1O2	none (no result: ABCB6 inh 2, Myeloid diff 2)
OC(COc1ccc(Br)cc1)Cn1ccnc1 (stereo not given)	ABCB6 inh 2 74 | ABCB6 blocker 1 inactive
O=C(C[C@@H]1CC[C@@H](NC(=O)C2CC2)[C@H](CO)O1)Nc1ccccc1	none (no result: ABCB6 inh 2, Myeloid diff 2)
Clc1ccccc1-c1nnc2sc(C3COc4ccccc4O3)nn12 (stereo not given)	ABCB6 inh 2 44 (no result: Xi reactivation) | ABCB6 blocker 1 inactive
C[C@@H]1CN([C@H](C)CO)C(=O)Cc2cc(NC(=O)Nc3ccc(C(F)(F)F)cc3)ccc2O[C@H]1CN(C)C(=O)Nc1cccc2ccccc12	none (no result: ABCB6 inh 2, Myeloid diff 2)
C[C@@H]1CCCCO[C@@H](CN(C)C(=O)c2ccncc2)[C@H](C)CN([C@@H](C)CO)C(=O)c2cc(NC(=O)c3ccncc3)ccc2O1	none (no result: ABCB6 inh 2, Myeloid diff 2)
CN(C)C(=O)c1ccc(-c2ccc3c(c2)[C@H]2[C@H](CCN2Cc2cncnc2)[C@H](CO)N3)cc1	none (no result: ABCB6 inh 2, Myeloid diff 2)
Cc1ccc(S(=O)(=O)Cc2ccc(C(=O)N3CCC(C(N)=O)CC3)o2)cc1	ABCB6 inh 2 55 | ABCB6 blocker 1 inactive
CCNC(=O)Nc1ccc2c(c1)C(=O)N(C)[C@H]1CC[C@H](CC(=O)Nc3ccccc3OC)O[C@@H]1CO2	none (no result: ABCB6 inh 2, Myeloid diff 2)
CC(=O)Nc1ccc(NC(=O)[C@H](C)NC(=O)c2ccco2)cc1	ABCB6 inh 2 64 | ABCB6 blocker 1 inactive
CN(C)CC(=O)Nc1ccc2c(c1)[C@H]1C[C@@H](CC(=O)NCc3ccncc3)O[C@@H](CO)[C@H]1O2	none (no result: ABCB6 inh 2, Myeloid diff 2)
COCC(=O)Nc1ccc2c(c1)C(=O)N(C)[C@H]1CC[C@@H](CC(=O)OC)O[C@@H]1CO2	none (no result: ABCB6 inh 2, Myeloid diff 2)
CCCc1nnc(NC(=O)CS(=O)(=O)c2ccc(C)cc2)s1	none
CCOC(=O)c1ccc(S(=O)(=O)N2CCC(C(=O)OCC)CC2)cc1	ABCB6 inh 2 60 (no result: Xi reactivation) | ABCB6 blocker 1 inactive
O=C(CN1CCCc2ccccc21)NC(=O)NCc1ccccc1	none
C[C@@H]1CN([C@H](C)CO)C(=O)c2cc(C#CC(C)(C)O)cnc2O[C@H]1CN(C)Cc1cccc(F)c1	none (no result: ABCB6 inh 2, Myeloid diff 2)
COc1cc(C2=NOC(C(=O)N3CCCc4ccccc43)C2)cc(OC)c1OC (stereo not given)	ABCB6 inh 2 64 (no result: Xi reactivation) | ABCB6 blocker 1 inactive
Cc1[nH]c2ccccc2c1C(=O)/C=C/c1ccccc1Cl	none
COc1ccc(OC)c(NC(=O)C2(C)CCN2Cc2cccc(OC)c2OC)c1 (stereo not given)	ABCB6 inh 2 71 | ABCB6 blocker 1 inactive
NC(=O)CSc1nnc(Cn2c(=O)sc3ccccc32)n1-c1cccc(Cl)c1	ABCB6 inh 2 66 (no result: Xi reactivation) | ABCB6 blocker 1 inactive
CC(=O)N1CCCCN2[C@H](C1)[C@H](c1ccc(-c3ccncc3)cc1)[C@@H]2CO	none (no result: ABCB6 inh 2, Myeloid diff 2)
COc1ccc2c3c(n(C)c2c1)[C@H](CO)N(C)CC31CN(S(=O)(=O)c2cccc(F)c2)C1	none (no result: ABCB6 inh 2, Myeloid diff 2)
CCOC(=O)c1ccccc1NC(=O)CSc1nnc(Cc2cccn2C)n1-c1ccc(F)cc1	ABCB6 inh 2 65 (no result: Xi reactivation) | ABCB6 blocker 1 inactive
Cc1cnc(NC(=O)CCCSc2nc3ccccc3s2)s1	none (no result: Xi reactivation)
Cc1ccc(S(=O)(=O)N2CCN(Cc3ccccc3)CC2)cc1	ABCB6 inh 2 8.0 | ABCB6 blocker 1 inactive
Cc1ccc(/C=C2\SC(=S)N(Cc3ccccc3)C2=O)o1	none (no result: Xi reactivation)
Cc1noc(/C=C/c2cccnc2)c1[N+](=O)[O-]	none
CCCNC(=O)N1CC2(CN(C)C2)c2c([nH]c3cc(OC)ccc23)[C@@H]1CO	none (no result: ABCB6 inh 2, Myeloid diff 2)
Cc1ccc(-c2nnc3sc(C4COc5ccccc5O4)nn23)cc1 (stereo not given)	none (no result: Xi reactivation)
C=CCNC(=O)C1CCC(CNc2nc(=S)[nH]c3ccccc23)CC1 (stereo not given)	none
C[C@@H]1CN([C@H](C)CO)C(=O)Cc2cc(NC(=O)c3ccncc3)ccc2O[C@H]1CN(C)C(=O)Nc1cccc2ccccc12	none (no result: ABCB6 inh 2, Myeloid diff 2)
COc1ccc(S(=O)(=O)n2ccc(-c3ccc(OCCN(C)c4ccccn4)cc3)n2)cc1	ABCB6 inh 2 73 (no result: Xi reactivation) | ABCB6 blocker 1 inactive
COc1cc(NC(=O)c2ccc3c(c2)OCO3)c2ncccc2c1	none (no result: Xi reactivation)
COc1ccccc1-c1cn(CC[C@@H]2CC[C@H](NC(=O)NC(C)C)[C@H](CO)O2)nn1	none (no result: ABCB6 inh 2, Myeloid diff 2)
C[C@H]1CN([C@@H](C)CO)C(=O)c2cc(-c3cccc(C#N)c3)cnc2O[C@@H]1CN(C)C(=O)c1ccccn1	none (no result: ABCB6 inh 2, Myeloid diff 2)
CCC(C)[C@H](NC(=O)NCc1cccnc1)C(=O)OC (stereo not given in full)	none
CC(=O)c1cccc(-c2ccnc3c2CC(C(=O)Nc2cccc(N(C)C)c2)O3)c1 (stereo not given)	none | ABCB6 blocker 1 inactive
O=C(Nc1cccc(Oc2ccccc2)c1)C1Cc2c(-c3ccco3)ccnc2O1 (stereo not given)	ABCB6 inh 2 69 | ABCB6 blocker 1 inactive
CCOc1cc(Cl)c(CNCCCN2CCOCC2)cc1OC	none
CC(=O)c1cccc(-c2ccnc3c2CC(C(=O)Nc2cccc(Oc4ccccc4)c2)O3)c1 (stereo not given)	none | ABCB6 blocker 1 inactive
CS(=O)(=O)Nc1ccccc1-c1cccc2nccn12	ABCB6 inh 2 68 | ABCB6 blocker 1 inactive
Cc1noc(C)c1NC(=O)Nc1ccc2c(c1)C(=O)N([C@@H](C)CO)C[C@H](C)[C@@H](CN(C)S(=O)(=O)c1ccc(F)cc1)OCCCC[C@H](C)O2	none (no result: ABCB6 inh 2, Myeloid diff 2)
C[C@H](CO)N1C[C@H](C)[C@H](CN(C)CC2CCOCC2)Oc2ncc(C#C[C@@H](C)O)cc2C1=O	none (no result: ABCB6 inh 2, Myeloid diff 2)
O=C(C[C@H]1C[C@H]2c3cc(NC(=O)C4CCC4)ccc3O[C@H]2[C@H](CO)O1)NCc1ccc(Cl)cc1	none (no result: ABCB6 inh 2, Myeloid diff 2)
Oc1ccc(Br)cc1/C=N/NC(=S)NCCc1ccccc1	none (no result: Myeloid diff 2, Xi reactivation)
COc1ccc(NC(=O)[C@@H]2CC=C[C@@H]3CCN(Cc4ccc(Cl)c(Cl)c4)C(=O)[C@@H]32)cc1	none
Cc1c(C(=O)N(Cc2ccccc2)C(C)C)cnn1-c1ccccc1	none
COc1ccc2c3c(n(C)c2c1)[C@H](CO)N(C(=O)CN1CCOCC1)CC31CCN(C(=O)CC2CC2)CC1	none (no result: ABCB6 inh 2, Myeloid diff 2)
N#C/C(=C\c1ccccc1C(=O)O)c1nc2ccccc2[nH]1	none
CCOC(=O)C1CCN(S(=O)(=O)c2ccc(Cl)s2)CC1	ABCB6 inh 2 68 | ABCB6 blocker 1 inactive
CCCNC(=O)N(C)C[C@H]1Oc2ncc(C#Cc3ccncc3)cc2C(=O)N([C@@H](C)CO)C[C@H]1C	none (no result: ABCB6 inh 2, Myeloid diff 2)
COc1ccccc1NC(=O)N[C@@H]1C=C[C@@H](CC(=O)NCc2ccc(Cl)c(Cl)c2)O[C@@H]1CO	none (no result: ABCB6 inh 2, Myeloid diff 2)
CN1CCN(C(=O)[C@@H]2[C@@H](CO)[C@@H]3Cn4c(ccc(-c5cncnc5)c4=O)[C@@H]3N2CC2CCCC2)CC1	none (no result: ABCB6 inh 2, Myeloid diff 2)
Cc1nc(N2CCN(c3ccccc3)CC2)nc2c1C(=O)CCC2	ABCB6 inh 2 55 (no result: Xi reactivation) | ABCB6 blocker 1 inactive
Cc1nc2c(C(=O)NCCC(C)C)c[nH]n2c(=O)c1Cc1ccccc1F	none (no result: Xi reactivation) | ABCB6 blocker 1 inactive
COc1ccc(NC(=O)c2ccccc2NC(=O)CSc2ccc(C)cc2)cc1	ABCB6 inh 2 58 (no result: Xi reactivation) | ABCB6 blocker 1 inactive
COc1ccc2c3c(n(C)c2c1)[C@H](CO)N(Cc1cccc(F)c1)CC31CCN(C(=O)Cc2ccccc2)CC1	none (no result: ABCB6 inh 2, Myeloid diff 2)
